Laboratory results: ChEMBL document CHEMBL4257493, “Discovery of 7-hydroxyaporphines as conformationally restricted ligands for beta-1 and beta-2 adrenergic receptors” (Medchemcomm, 2018)
pIC50, pKi: −log10 of the molar value.

Experiments:
[1] = biological target: T1, Beta-1 adrenergic receptor (Homo sapiens, UniProt P08588); experiment: Displacement of [3H]-CGP-12177 from human beta1-adrenergic receptor
Target sequence in this assay (P08588 whole entry): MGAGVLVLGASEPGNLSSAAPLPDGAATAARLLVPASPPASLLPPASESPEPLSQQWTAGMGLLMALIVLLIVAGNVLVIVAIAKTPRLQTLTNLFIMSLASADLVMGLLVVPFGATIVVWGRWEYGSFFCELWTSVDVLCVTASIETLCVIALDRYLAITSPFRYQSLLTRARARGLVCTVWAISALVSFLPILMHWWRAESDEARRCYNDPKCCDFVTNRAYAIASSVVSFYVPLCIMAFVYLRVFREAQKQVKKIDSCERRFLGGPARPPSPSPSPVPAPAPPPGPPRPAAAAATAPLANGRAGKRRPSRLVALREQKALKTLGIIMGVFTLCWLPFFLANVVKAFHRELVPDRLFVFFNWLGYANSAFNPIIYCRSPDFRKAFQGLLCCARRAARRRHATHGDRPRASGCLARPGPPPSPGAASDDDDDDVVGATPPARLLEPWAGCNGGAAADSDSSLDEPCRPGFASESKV

[2] = biological target: T2, Beta-2 adrenergic receptor (Homo sapiens, UniProt P07550); experiment: Antagonist activity at human beta2-adrenergic receptor expressed in CHO-K1 cells assessed as decrease in procaterol-induced cAMP accumulation after 20 mins by HTRF assay; type: functional, cell-based
Method in brief: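 Contract functional assay on human beta2 receptor expressed in CHO cells, with antagonist mode against agonist-stimulated cAMP. Incubation 20 min at 37 °C in HBSS, 5 mM HEPES, 0.1% BSA, 100 µM IBMX, pH 7.4, with 0.40% DMSO vehicle. HTRF quantitation of cAMP accumulation; dose-response curves.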
Target sequence in this assay (P07550 whole entry): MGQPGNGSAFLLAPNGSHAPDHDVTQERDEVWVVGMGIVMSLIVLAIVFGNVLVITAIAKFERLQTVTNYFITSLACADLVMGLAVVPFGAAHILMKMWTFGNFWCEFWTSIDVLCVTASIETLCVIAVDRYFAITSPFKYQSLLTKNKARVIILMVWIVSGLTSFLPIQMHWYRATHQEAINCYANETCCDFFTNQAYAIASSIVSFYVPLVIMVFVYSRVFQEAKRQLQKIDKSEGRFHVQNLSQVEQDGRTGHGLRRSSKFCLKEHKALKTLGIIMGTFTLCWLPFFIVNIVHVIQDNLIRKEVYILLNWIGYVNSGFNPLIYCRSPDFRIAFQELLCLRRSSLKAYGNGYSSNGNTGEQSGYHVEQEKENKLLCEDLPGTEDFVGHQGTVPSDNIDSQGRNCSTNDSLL

[3] = biological target: 5-hydroxytryptamine receptor 1A (Homo sapiens, UniProt P08908); experiment: Binding affinity to 5-HT1A receptor (unknown origin) assessed as inhibition of radioligand binding by radioligand competition binding assay
[4] = biological target: 5-hydroxytryptamine receptor 1B (Homo sapiens, UniProt P28222); experiment: Binding affinity to 5-HT1B receptor (unknown origin) assessed as inhibition of radioligand binding by radioligand competition binding assay
[5] = biological target: T3, 5-hydroxytryptamine receptor 2B (Homo sapiens, UniProt P41595); experiment: Binding affinity to 5-HT2B receptor (unknown origin) assessed as inhibition of radioligand binding by radioligand competition binding assay
[6] = biological target: 5-hydroxytryptamine receptor 6 (Homo sapiens, UniProt P50406); experiment: Binding affinity to 5-HT6 receptor (unknown origin) assessed as inhibition of radioligand binding by radioligand competition binding assay
[7] = biological target: Alpha-2B adrenergic receptor (Homo sapiens, UniProt P18089); experiment: Binding affinity to andrenergic alpha2B receptor (unknown origin) assessed as inhibition of radioligand binding by radioligand competition binding assay
[8] = biological target: T1, Beta-1 adrenergic receptor; experiment: Binding affinity to andrenergic beta1 receptor (unknown origin) assessed as inhibition of radioligand binding by radioligand competition binding assay
Target sequence in this assay (P08588 whole entry): as the sequence (P08588 whole entry) above

[9] = biological target: T2, Beta-2 adrenergic receptor; experiment: Binding affinity to andrenergic beta2 receptor (unknown origin) assessed as inhibition of radioligand binding by radioligand competition binding assay
Target sequence in this assay (P07550 whole entry): as the sequence (P07550 whole entry) above

[10] = biological target: 5-hydroxytryptamine receptor 1D (Homo sapiens, UniProt P28221); experiment: Binding affinity to 5-HT1D receptor (unknown origin) assessed as inhibition of radioligand binding at 10 uM by radioligand competition binding assay
[11] = biological target: T3, 5-hydroxytryptamine receptor 2B; experiment: Binding affinity to 5-HT2B receptor (unknown origin) assessed as inhibition of radioligand binding at 10 uM by radioligand competition binding assay
[12] = biological target: 5-hydroxytryptamine receptor 7 (Homo sapiens, UniProt P34969); experiment: Binding affinity to 5-HT7 receptor (unknown origin) assessed as inhibition of radioligand binding at 10 uM by radioligand competition binding assay
[13] = biological target: Alpha-2A adrenergic receptor (Homo sapiens) (UniProt P08913); experiment: Binding affinity to andrenergic alpha2A receptor (unknown origin) assessed as inhibition of radioligand binding at 10 uM by radioligand competition binding assay
[14] = biological target: Alpha-2B adrenergic receptor (Homo sapiens) (UniProt P18089); experiment: Binding affinity to andrenergic alpha2B receptor (unknown origin) assessed as inhibition of radioligand binding at 10 uM by radioligand competition binding assay
[15] = biological target: T1, Beta-1 adrenergic receptor; experiment: Binding affinity to andrenergic beta1 receptor (unknown origin) assessed as inhibition of radioligand binding at 10 uM by radioligand competition binding assay
Target sequence in this assay (P08588 whole entry, looked up): as the sequence (P08588 whole entry) above

[16] = biological target: T2, Beta-2 adrenergic receptor; experiment: Binding affinity to andrenergic beta2 receptor (unknown origin) assessed as inhibition of radioligand binding at 10 uM by radioligand competition binding assay
Rattus norvegicus = species: Rattus norvegicus; experiment: Binding affinity to rat GABAA BZP receptor assessed as inhibition of radioligand binding by radioligand competition binding assay; conditions: concentration not given here
[17] = biological target: Sodium-dependent noradrenaline transporter (Homo sapiens) (UniProt P23975); experiment: Binding affinity to NET (unknown origin) assessed as inhibition of radioligand binding by radioligand competition binding assay; conditions: concentration not given here
[18] = biological target: Mu-type opioid receptor (Homo sapiens) (UniProt P35372); experiment: Binding affinity to MOR (unknown origin) assessed as inhibition of radioligand binding by radioligand competition binding assay; conditions: concentration not given here
[19] = biological target: Sigma non-opioid intracellular receptor 1 (Homo sapiens) (UniProt Q99720); experiment: Binding affinity to sigma1 receptor (unknown origin) assessed as inhibition of radioligand binding by radioligand competition binding assay; conditions: concentration not given here
[20] = biological target: Delta-type opioid receptor (Homo sapiens) (UniProt P41143); experiment: Binding affinity to DOR (unknown origin) assessed as inhibition of radioligand binding by radioligand competition binding assay; conditions: concentration not given here
Homo sapiens = species: Homo sapiens; experiment: Binding affinity to GABAA receptor (unknown origin) assessed as inhibition of radioligand binding by radioligand competition binding assay; conditions: concentration not given here
[21] = biological target: Muscarinic acetylcholine receptor M3 (Homo sapiens) (UniProt P20309); experiment: Binding affinity to muscarinic M3 receptor (unknown origin) assessed as inhibition of radioligand binding by radioligand competition binding assay; conditions: concentration not given here
[22] = biological target: Muscarinic acetylcholine receptor M2 (Homo sapiens) (UniProt P08172); experiment: Binding affinity to muscarinic M2 receptor (unknown origin) assessed as inhibition of radioligand binding by radioligand competition binding assay; conditions: concentration not given here
[23] = biological target: Histamine H4 receptor (Homo sapiens) (UniProt Q9H3N8); experiment: Binding affinity to histamine H4 receptor (unknown origin) assessed as inhibition of radioligand binding by radioligand competition binding assay; conditions: concentration not given here
[24] = biological target: D(4) dopamine receptor (Homo sapiens) (UniProt P21917); experiment: Binding affinity to dopamine D4 receptor (unknown origin) assessed as inhibition of radioligand binding by radioligand competition binding assay; conditions: concentration not given here
[25] = biological target: Histamine H1 receptor (Homo sapiens) (UniProt P35367); experiment: Binding affinity to histamine H1 receptor (unknown origin) assessed as inhibition of radioligand binding by radioligand competition binding assay; conditions: concentration not given here
[26] = biological target: D(1A) dopamine receptor (Homo sapiens) (UniProt P21728); experiment: Binding affinity to dopamine D1 receptor (unknown origin) assessed as inhibition of radioligand binding by radioligand competition binding assay; conditions: concentration not given here
[27] = biological target: D(3) dopamine receptor (Homo sapiens) (UniProt P35462); experiment: Binding affinity to dopamine D3 receptor (unknown origin) assessed as inhibition of radioligand binding by radioligand competition binding assay; conditions: concentration not given here
[28] = biological target: Alpha-1D adrenergic receptor (Homo sapiens) (UniProt P25100); experiment: Binding affinity to andrenergic alpha1D receptor (unknown origin) assessed as inhibition of radioligand binding by radioligand competition binding assay; conditions: concentration not given here
[29] = biological target: Alpha-1A adrenergic receptor (Homo sapiens) (UniProt P35348); experiment: Binding affinity to andrenergic alpha1A receptor (unknown origin) assessed as inhibition of radioligand binding by radioligand competition binding assay; conditions: concentration not given here
[30] = biological target: Alpha-1B adrenergic receptor (Homo sapiens) (UniProt P35368); experiment: Binding affinity to andrenergic alpha1B receptor (unknown origin) assessed as inhibition of radioligand binding by radioligand competition binding assay; conditions: concentration not given here
[31] = biological target: 5-hydroxytryptamine receptor 3A (Homo sapiens) (UniProt P46098); experiment: Binding affinity to 5-HT3 receptor (unknown origin) assessed as inhibition of radioligand binding by radioligand competition binding assay; conditions: concentration not given here
[32] = biological target: 5-hydroxytryptamine receptor 2C (Homo sapiens) (UniProt P28335); experiment: Binding affinity to 5-HT2C receptor (unknown origin) assessed as inhibition of radioligand binding by radioligand competition binding assay; conditions: concentration not given here

T3 sequence (P41595 whole entry): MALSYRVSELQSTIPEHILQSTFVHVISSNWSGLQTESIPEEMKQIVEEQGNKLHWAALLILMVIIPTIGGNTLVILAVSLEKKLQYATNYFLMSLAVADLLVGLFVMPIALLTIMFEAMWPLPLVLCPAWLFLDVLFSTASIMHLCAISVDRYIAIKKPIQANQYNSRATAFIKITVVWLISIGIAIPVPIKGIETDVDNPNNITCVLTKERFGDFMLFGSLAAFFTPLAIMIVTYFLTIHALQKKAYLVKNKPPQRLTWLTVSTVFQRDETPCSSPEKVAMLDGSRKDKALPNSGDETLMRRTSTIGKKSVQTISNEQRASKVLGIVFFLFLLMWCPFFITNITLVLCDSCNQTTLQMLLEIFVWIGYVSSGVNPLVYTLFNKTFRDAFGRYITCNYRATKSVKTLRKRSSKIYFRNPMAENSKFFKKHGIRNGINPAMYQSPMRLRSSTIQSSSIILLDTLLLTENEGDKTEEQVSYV
Chain of Histamine H1 receptor (Homo sapiens) (P35367 whole entry): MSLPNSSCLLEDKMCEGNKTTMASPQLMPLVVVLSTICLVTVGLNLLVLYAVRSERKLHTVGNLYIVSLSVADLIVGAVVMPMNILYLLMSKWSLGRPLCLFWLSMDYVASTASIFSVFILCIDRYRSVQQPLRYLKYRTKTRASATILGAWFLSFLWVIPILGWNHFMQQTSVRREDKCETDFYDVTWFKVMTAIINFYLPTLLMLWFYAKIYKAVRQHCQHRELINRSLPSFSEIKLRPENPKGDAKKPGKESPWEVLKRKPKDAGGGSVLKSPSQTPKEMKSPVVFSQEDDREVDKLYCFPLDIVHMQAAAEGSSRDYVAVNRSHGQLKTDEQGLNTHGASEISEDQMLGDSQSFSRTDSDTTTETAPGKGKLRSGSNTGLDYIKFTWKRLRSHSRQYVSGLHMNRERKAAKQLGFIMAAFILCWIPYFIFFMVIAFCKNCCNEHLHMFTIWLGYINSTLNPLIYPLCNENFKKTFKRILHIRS
Chain of Alpha-2A adrenergic receptor (Homo sapiens) (P08913 whole entry): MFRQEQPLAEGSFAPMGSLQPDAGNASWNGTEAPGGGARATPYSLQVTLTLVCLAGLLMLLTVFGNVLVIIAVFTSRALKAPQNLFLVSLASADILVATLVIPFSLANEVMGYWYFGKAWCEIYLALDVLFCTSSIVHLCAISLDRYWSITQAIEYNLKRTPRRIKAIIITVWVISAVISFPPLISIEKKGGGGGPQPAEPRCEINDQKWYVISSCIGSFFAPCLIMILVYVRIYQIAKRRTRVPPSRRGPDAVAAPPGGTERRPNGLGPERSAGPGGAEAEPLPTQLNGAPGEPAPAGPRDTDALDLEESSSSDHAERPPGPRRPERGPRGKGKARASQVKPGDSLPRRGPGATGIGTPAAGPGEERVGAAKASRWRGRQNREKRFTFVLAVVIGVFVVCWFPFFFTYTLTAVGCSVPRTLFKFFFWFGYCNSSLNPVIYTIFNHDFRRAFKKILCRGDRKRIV
Chain of Muscarinic acetylcholine receptor M2 (Homo sapiens) (P08172 whole entry): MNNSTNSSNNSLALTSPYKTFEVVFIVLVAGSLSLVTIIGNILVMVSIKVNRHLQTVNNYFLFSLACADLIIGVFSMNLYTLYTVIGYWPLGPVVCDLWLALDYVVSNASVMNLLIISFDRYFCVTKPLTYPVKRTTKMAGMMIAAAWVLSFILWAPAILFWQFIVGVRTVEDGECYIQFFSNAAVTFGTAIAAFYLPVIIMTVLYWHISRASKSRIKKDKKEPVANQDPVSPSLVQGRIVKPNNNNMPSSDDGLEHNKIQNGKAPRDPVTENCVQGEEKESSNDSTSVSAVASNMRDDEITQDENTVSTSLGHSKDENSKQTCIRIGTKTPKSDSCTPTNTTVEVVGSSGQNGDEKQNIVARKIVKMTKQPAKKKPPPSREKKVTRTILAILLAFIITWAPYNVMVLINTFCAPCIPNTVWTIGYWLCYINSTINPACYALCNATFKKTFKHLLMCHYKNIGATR
Chain of Histamine H4 receptor (Homo sapiens) (Q9H3N8 whole entry): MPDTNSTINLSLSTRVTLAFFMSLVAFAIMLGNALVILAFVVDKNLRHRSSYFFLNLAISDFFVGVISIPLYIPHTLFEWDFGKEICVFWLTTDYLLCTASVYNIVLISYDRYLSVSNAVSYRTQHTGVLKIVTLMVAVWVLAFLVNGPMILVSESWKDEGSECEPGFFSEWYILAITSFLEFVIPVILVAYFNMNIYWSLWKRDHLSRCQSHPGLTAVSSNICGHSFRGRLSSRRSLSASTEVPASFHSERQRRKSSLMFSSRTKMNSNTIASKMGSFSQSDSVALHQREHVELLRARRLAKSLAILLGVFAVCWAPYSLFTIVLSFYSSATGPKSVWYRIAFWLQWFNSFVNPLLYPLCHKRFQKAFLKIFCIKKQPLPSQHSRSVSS
Chain of 5-hydroxytryptamine receptor 3A (Homo sapiens) (P46098 whole entry): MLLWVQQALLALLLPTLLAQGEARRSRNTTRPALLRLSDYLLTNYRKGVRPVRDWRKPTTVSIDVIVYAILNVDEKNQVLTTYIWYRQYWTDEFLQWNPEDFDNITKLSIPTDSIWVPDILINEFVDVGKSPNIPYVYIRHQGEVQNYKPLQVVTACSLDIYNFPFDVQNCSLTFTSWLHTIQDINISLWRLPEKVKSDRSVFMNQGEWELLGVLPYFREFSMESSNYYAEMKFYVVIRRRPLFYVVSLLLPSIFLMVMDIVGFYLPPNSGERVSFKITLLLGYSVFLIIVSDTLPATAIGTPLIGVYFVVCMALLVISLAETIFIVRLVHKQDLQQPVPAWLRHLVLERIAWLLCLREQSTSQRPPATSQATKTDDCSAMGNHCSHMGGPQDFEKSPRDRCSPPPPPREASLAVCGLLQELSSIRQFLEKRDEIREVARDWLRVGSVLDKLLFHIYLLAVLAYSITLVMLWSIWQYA
Chain of Alpha-1A adrenergic receptor (Homo sapiens) (P35348 whole entry): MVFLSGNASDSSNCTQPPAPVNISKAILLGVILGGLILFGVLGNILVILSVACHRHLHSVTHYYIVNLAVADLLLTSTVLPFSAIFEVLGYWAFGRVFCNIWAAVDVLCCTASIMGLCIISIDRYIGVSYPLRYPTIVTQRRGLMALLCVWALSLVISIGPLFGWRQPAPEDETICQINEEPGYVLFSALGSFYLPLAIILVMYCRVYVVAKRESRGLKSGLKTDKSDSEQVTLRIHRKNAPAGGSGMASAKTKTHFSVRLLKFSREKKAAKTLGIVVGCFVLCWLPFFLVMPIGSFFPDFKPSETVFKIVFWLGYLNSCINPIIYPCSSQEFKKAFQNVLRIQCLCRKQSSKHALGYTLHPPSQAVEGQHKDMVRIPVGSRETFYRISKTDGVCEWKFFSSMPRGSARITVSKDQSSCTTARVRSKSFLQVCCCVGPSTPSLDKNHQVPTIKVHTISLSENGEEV
Chain of 5-hydroxytryptamine receptor 1A (P08908 whole entry): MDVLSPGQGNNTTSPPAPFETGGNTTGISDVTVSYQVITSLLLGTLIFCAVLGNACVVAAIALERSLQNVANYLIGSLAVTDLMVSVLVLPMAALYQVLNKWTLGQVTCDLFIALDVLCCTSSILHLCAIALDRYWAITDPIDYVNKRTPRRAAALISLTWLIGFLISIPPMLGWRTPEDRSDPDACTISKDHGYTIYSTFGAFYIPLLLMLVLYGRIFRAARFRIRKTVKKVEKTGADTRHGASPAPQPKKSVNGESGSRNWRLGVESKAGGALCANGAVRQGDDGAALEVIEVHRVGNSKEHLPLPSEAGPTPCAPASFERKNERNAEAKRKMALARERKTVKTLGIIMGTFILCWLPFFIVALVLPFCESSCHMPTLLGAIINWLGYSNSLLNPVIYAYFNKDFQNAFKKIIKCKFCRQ
Chain of Sigma non-opioid intracellular receptor 1 (Homo sapiens) (Q99720 whole entry): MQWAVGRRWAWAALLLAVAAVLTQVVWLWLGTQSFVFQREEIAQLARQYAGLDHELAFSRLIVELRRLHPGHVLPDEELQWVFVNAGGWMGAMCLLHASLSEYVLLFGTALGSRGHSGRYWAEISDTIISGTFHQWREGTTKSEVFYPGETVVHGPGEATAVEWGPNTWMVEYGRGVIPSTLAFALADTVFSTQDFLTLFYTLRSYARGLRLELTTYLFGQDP

In the case of `COc1cc2c3c(c1OC)-c1ccccc1[C@@H](O)[C@@H]3NCC2`, the pIC50 [1] was 8.77, the pIC50 [2] was 8.16 and the pKi [3] was 7.15. It also gave a pKi [4] of 5.92, a pKi [5] of 6.61 and a pKi [6] of 6.06. The pKi [7] was 6.24, the pKi [8] was 7.72 and the pKi [9] was 7.89. It also gave an inhibition [10] greater than 50%, an inhibition [11] greater than 50% and an inhibition [12] greater than 50%. It also gave an inhibition [13] greater than 50%, an inhibition [14] greater than 50% and an inhibition [15] greater than 50%. It also gave an inhibition [16] greater than 50%, an inhibition (Rattus norvegicus) of less than 50% and an inhibition [17] of less than 50%. For the same compound, the inhibition [18] was less than 50%, the inhibition [19] was less than 50% and the inhibition [20] was less than 50%. The inhibition (Homo sapiens) was less than 50%, the inhibition [21] was less than 50% and the inhibition [22] was less than 50%. For the same compound, the inhibition [23] was less than 50%, the inhibition [24] was less than 50% and the inhibition [25] was less than 50%. The inhibition [26] was less than 50%, the inhibition [27] was less than 50% and the inhibition [28] was less than 50%. For the same compound, the inhibition [29] was less than 50%, the inhibition [30] was less than 50% and the inhibition [31] was less than 50%. For the same compound, the inhibition [32] was less than 50%.
